Source: ChEMBL document CHEMBL3414546, “Design, synthesis and structure-activity relationship of oxazolidinone derivatives containing novel S4 ligand as FXa inhibitors” (Eur J Med Chem, 2015)
Converted amounts (≈) assume the structure as drawn.

Tests used:
Coagulation factor X [1] = molecular target: T1, Coagulation factor X (Oryctolagus cuniculus, UniProt O19045); test: Inhibition of F10a in rabbit plasma assessed as doubling of prothombin time
T1 sequence (O19045 whole entry): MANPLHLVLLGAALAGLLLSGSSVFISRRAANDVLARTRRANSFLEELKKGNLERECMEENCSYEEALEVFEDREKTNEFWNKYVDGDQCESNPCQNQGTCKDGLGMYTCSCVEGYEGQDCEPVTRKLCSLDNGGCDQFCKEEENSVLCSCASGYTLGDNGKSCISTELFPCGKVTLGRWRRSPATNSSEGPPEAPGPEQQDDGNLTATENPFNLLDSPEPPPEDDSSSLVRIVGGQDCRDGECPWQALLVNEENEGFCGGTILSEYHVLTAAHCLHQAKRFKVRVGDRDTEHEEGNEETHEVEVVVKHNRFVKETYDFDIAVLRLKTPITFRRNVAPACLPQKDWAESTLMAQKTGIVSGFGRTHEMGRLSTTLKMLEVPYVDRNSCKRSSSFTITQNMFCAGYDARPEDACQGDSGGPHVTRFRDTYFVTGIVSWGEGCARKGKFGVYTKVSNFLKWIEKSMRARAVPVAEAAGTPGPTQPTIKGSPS
Procedure, shortened: (§1)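 Citrated (3.8% sodium citrate) blood from healthy human volunteers or rabbit was spun at 2000 g for 10 min. The DMSO stock was diluted in plasma, 5–7 inhibitor concentrations were tested, and prothrombin time was read with Thromborel-S on an automated temperature-controlled coagulometer in duplicate. PTCT2 (the concentration doubling clotting time) came from regression of the concentration-response curve.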

Coagulation factor X [2] = molecular target: T2, Coagulation factor X (Homo sapiens, UniProt P00742); test: Inhibition of F10a in human plasma assessed as doubling of activated partial thromboplastin time
T2 sequence (P00742 41-179 limits assumed): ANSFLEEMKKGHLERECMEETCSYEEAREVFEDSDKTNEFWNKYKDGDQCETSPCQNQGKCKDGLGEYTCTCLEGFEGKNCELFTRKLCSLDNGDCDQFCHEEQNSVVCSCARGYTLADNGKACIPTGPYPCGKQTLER
T2 sequence (P00742 235-488 limits assumed): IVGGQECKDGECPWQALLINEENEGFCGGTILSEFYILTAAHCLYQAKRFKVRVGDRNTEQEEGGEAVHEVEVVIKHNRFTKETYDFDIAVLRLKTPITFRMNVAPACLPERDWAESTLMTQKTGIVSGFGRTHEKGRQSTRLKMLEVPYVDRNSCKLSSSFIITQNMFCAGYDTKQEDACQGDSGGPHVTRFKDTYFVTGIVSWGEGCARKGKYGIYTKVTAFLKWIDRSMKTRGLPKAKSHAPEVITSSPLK
Procedure, shortened: (§2)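 Plasma came from human volunteer or rabbit blood anticoagulated with 3.8% sodium citrate and centrifuged at 2000 g for 10 min. The DMSO stock was serially diluted in plasma. Clotting time was measured on control plasma and on plasma with five to seven inhibitor concentrations. The concentration doubling clotting time was estimated from the concentration-response curve.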

Coagulation factor X [3] = molecular target: T2, Coagulation factor X; test: Inhibition of human F10a using S-2765 as substrate at 0.1 uM after 45 mins by spectra max analysis relative to control
Procedure, shortened: (§3)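 Purified human FXa (10 ng) was used with chromogenic substrate S-2765 at 500 µM in 50 mM Tris-HCl pH 7.5, […], 1 mM CaCl2 and 2.5% DMSO (final). Compound was incubated for 45 min at 37 °C, and absorbance was read at 405 nm. Percent inhibition came from reaction velocity versus DMSO control. IC50 was taken from a plot of inhibition against concentration.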

Coagulation factor X [4] = molecular target: T2, Coagulation factor X; test: Inhibition of F10a in human plasma assessed as doubling of prothombin time; procedure, shortened: as §1
Coagulation factor X [5] = molecular target: T1, Coagulation factor X; test: Inhibition of F10a in rabbit plasma assessed as doubling of activated partial thromboplastin time; procedure, shortened: as §2
Coagulation factor X [6] = molecular target: T2, Coagulation factor X; test: Inhibition of human F10a using S-2765 as substrate after 45 mins by spectra max analysis; procedure, shortened: as §3
[7] = Solubility of the compound by Chinese pharmacopoeia 2010 edition of the second collection method; type: physicochemical

Row | Compound | IC50 (Coagulation factor X [1]) | IC50 (Coagulation factor X [2]) | inhibition (Coagulation factor X [3]) | IC50 (Coagulation factor X [4]) | IC50 (Coagulation factor X [5]) | IC50 (Coagulation factor X [6]) | solubility [7]
1 | CC1CCN(Cc2cccn2-c2ccc(N3C[C@H](CNC(=O)c4ccc(Cl)s4)OC3=O)cc2)CC1 | 3450 nM | 3530 nM | 70% | 3220 nM | 3780 nM |  | 
2 | CN(C)Cc1cc2ccccc2n1-c1ccc(N2C[C@H](CNC(=O)c3ccc(Cl)s3)OC2=O)cc1 | 5920 nM | 6020 nM | 69% | 5780 nM | 6230 nM |  | 
3 | O=C(NC[C@H]1CN(c2ccc(N3CCOCC3=O)cc2)C(=O)O1)c1ccc(Cl)s1 [RIVAROXABAN] | 510 nM |  | 100% |  | 860 nM |  | 
4 | CN(C)Cc1csc(-c2ccc(N3C[C@H](CNC(=O)c4ccc(Cl)s4)OC3=O)cc2)n1 | 920 nM | 980 nM | 91% | 870 nM | 1240 nM |  | 
5 | O=C(NC[C@H]1CN(c2ccc(-n3cccc3CN3CCCCC3)cc2)C(=O)O1)c1ccc(Cl)s1 | 2890 nM | 2850 nM | 82% | 2620 nM | 3230 nM |  | 
6 | CCN(CC)Cc1csc(-c2ccc(N3C[C@H](CNC(=O)c4ccc(Cl)s4)OC3=O)cc2)n1 | 720 nM | 820 nM | 100% | 510 nM | 1030 nM | 9.46 nM | 
7 | O=C(NC[C@H]1CN(c2ccc(-n3c(CN4CCCCC4)cc4ccccc43)cc2)C(=O)O1)c1ccc(Cl)s1 | 11500 nM |  | 52% | 11000 nM |  |  | 
8 | CN(C)Cc1cccn1-c1ccc(N2C[C@H](CNC(=O)c3ccc(Cl)s3)OC2=O)cc1F | 910 nM | 1330 nM | 90% | 650 nM | 1580 nM | 6.58 nM | 10.2 µg/mL (≈ 21.4 µM)
9 | O=C(NC[C@H]1CN(c2ccc(-c3nc(CN4CCCC4)cs3)cc2)C(=O)O1)c1ccc(Cl)s1 | 2780 nM | 2710 nM | 79% | 2420 nM | 3040 nM |  | 
10 | CCN(CC)Cc1cc2ccccc2n1-c1ccc(N2C[C@H](CNC(=O)c3ccc(Cl)s3)OC2=O)cc1 | 6020 nM | 5450 nM | 61% | 5320 nM | 6110 nM |  | 
11 | CN(C)Cc1cccn1-c1cc(F)c(N2C[C@H](CNC(=O)c3ccc(Cl)s3)OC2=O)c(F)c1 | 1980 nM | 2310 nM | 88% | 1830 nM | 2560 nM |  | 
12 | CN1CCN(Cc2cccn2-c2ccc(N3C[C@H](CNC(=O)c4ccc(Cl)s4)OC3=O)cc2)CC1 | 3900 nM | 4010 nM | 71% | 3800 nM | 4140 nM |  | 
13 | CNCc1csc(-c2ccc(N3C[C@H](CNC(=O)c4ccc(Cl)s4)OC3=O)cc2)n1 | 1660 nM | 1870 nM | 89% | 1650 nM | 1910 nM |  | 
14 | O=C(NC[C@H]1CN(c2ccc(-c3nc(CN4CCCCC4)cs3)cc2)C(=O)O1)c1ccc(Cl)s1 | 3120 nM | 2950 nM | 72% | 2720 nM | 3460 nM |  | 
15 | O=C(NC[C@H]1CN(c2ccc(-n3cccc3CN3CCC3)cc2)C(=O)O1)c1ccc(Cl)s1 | 810 nM | 1310 nM | 92% | 700 nM | 1520 nM |  | 
16 | CN1CCN(Cc2csc(-c3ccc(N4C[C@H](CNC(=O)c5ccc(Cl)s5)OC4=O)cc3)n2)CC1 | 4230 nM | 4120 nM | 56% | 3850 nM | 5120 nM |  | 33.2 µg/mL (≈ 62.4 µM)
17 | CC1CCN(Cc2cc3ccccc3n2-c2ccc(N3C[C@H](CNC(=O)c4ccc(Cl)s4)OC3=O)cc2)CC1 | 12100 nM | 11900 nM | 56% | 10500 nM | 13100 nM |  | 
18 | CCNCc1csc(-c2ccc(N3C[C@H](CNC(=O)c4ccc(Cl)s4)OC3=O)cc2)n1 | 890 nM | 790 nM | 93% | 650 nM | 1160 nM |  | 
19 | O=C(NC[C@H]1CN(c2ccc(-n3cccc3CN3CCOCC3)cc2)C(=O)O1)c1ccc(Cl)s1 | 3190 nM | 3310 nM | 76% | 2930 nM | 3520 nM |  | 
20 | CN1CCN(Cc2cc3ccccc3n2-c2ccc(N3C[C@H](CNC(=O)c4ccc(Cl)s4)OC3=O)cc2)CC1 | 13300 nM |  | 45% | 11300 nM |  |  | 
21 | CCN(CC)Cc1cccn1-c1ccc(N2C[C@H](CNC(=O)c3ccc(Cl)s3)OC2=O)cc1 | 460 nM | 300 nM | 100% | 150 nM | 750 nM | 2.01 nM | 6.9 µg/mL (≈ 14.2 µM)
22 | CN(C)Cc1cccn1-c1ccc(N2C[C@H](CNC(=O)c3ccc(Cl)s3)OC2=O)cc1 | 780 nM | 1200 nM | 98% | 610 nM | 1390 nM | 7.24 nM | 
23 | CC1CCN(Cc2csc(-c3ccc(N4C[C@H](CNC(=O)c5ccc(Cl)s5)OC4=O)cc3)n2)CC1 | 3780 nM | 3390 nM | 68% | 3030 nM | 4020 nM |  | 
24 | O=C(NC[C@H]1CN(c2ccc(-c3nc(CN4CCOCC4)cs3)cc2)C(=O)O1)c1ccc(Cl)s1 | 4060 nM | 3810 nM | 62% | 3600 nM | 4790 nM |  | 
25 | O=C(NC[C@H]1CN(c2ccc(-n3c(CN4CCOCC4)cc4ccccc43)cc2)C(=O)O1)c1ccc(Cl)s1 | 11100 nM | 11200 nM | 58% | 10100 nM |  |  | 25.8 µg/mL (≈ 46.8 µM)
26 | O=C(NC[C@H]1CN(c2cc(F)c(-n3cccc3CN3CCCC3)c(F)c2)C(=O)O1)c1ccc(Cl)s1 | 2980 nM | 3060 nM | 73% | 2790 nM | 3670 nM |  | 20.4 µg/mL (≈ 39.2 µM)
27 | O=C(NC[C@H]1CN(c2ccc(-n3cccc3CN3CCCC3)cc2)C(=O)O1)c1ccc(Cl)s1 | 1580 nM | 1710 nM | 89% | 1420 nM | 1980 nM |  | 
